ChEMBL document CHEMBL3112482, “Nonclassical antifolates, part 5. Benzodiazepine analogs as a new class of DHFR inhibitors: synthesis, antitumor testing and molecular modeling study” (Eur J Med Chem, 2014)
pIC50: −log10 of the molar value.

Key:
Dihydrofolate reductase = target: T1, Dihydrofolate reductase (Bos taurus, UniProt P00376); test: Inhibition of bovine liver DHFR measured for every 1 min of 10 mins
T1 sequence (P00376 whole entry): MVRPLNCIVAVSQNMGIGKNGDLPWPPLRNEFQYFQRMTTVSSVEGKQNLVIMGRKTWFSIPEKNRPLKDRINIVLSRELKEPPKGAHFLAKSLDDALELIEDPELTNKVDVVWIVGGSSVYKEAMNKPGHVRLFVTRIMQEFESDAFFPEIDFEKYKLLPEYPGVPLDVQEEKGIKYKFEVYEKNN

[1] = Cytotoxicity against human leukemia cells at 10 uM after 48 hrs; format: functional; conditions: Leukemia cell
[2] = Cytotoxicity against human prostate cancer cells at 10 uM after 48 hrs; format: functional; conditions: Cancer cell lines
[3] = Cytotoxicity against human melanoma cells at 10 uM after 48 hrs; format: functional; conditions: Melanoma cell
Outline: (§1)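 Single-dose primary screen in the NCI 60 human tumour cell line panel, run at the NCI facility. The panel covers nine subpanels: leukaemia, non-small cell lung, colon, CNS, melanoma, ovarian, renal, prostate and breast. Read-out was percent growth of treated cells, shown as a mean graph and reported as percent growth inhibition.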

[4] = Cytotoxicity against human renal cancer cells at 10 uM after 48 hrs; format: functional; conditions: Cancer cell lines
[5] = Cytotoxicity against human CNS cancer cells at 10 uM after 48 hrs; format: functional; conditions: Cancer cell lines
[6] = Cytotoxicity against human colon cancer cells at 10 uM after 48 hrs; format: functional; conditions: Cancer cell lines; outline: as §1
[7] = Cytotoxicity against human breast cancer cells at 10 uM after 48 hrs; format: functional; conditions: Cancer cell lines; outline: as §1
[8] = Cytotoxicity against human non-small cell lung cancer cells at 10 uM after 48 hrs; format: functional; conditions: Cancer cell lines; outline: as §1
[9] = read-out: LC50 (the source's name)

| Structure (SMILES) | pIC50 (Dihydrofolate reductase) | TGI [1] [µM] | GI50 [2] [µM] | TGI [2] [µM] | GI50 [3] [µM] | TGI [3] [µM] | CC50 [3, 9] [µM] | CC50 [4] [µM] | GI50 [4] [µM] | TGI [4] [µM] | TGI [5] [µM] | CC50 [5, 9] [µM] | GI50 [6] [µM] | TGI [6] [µM] | CC50 [6, 9] [µM] | GI50 [7] [µM] | TGI [7] [µM] | GI50 [8] [µM] | TGI [8] [µM] | CC50 [8, 9] [µM] |
| --- | --- | --- | --- | --- | --- | --- | --- | --- | --- | --- | --- | --- | --- | --- | --- | --- | --- | --- | --- | --- |
| COc1cc(/C=C2\CCCC3=C(c4cc(OC)c(OC)c(OC)c4)Nc4cc(C)c(C)cc4N=C32)cc(OC)c1OC | 6.00 |  |  |  |  |  |  |  |  |  |  |  |  |  |  |  |  |  |  |  |
| O=c1[nH]cc(F)c(=O)[nH]1 [FLUOROURACIL] |  | > 100 | 22.7 | > 100 | 70.6 | > 100 | > 100 | > 100 | 45.6 | > 100 | > 100 | > 100 | 8.4 | > 100 | > 100 | 76.4 | > 100 | > 100 | > 100 | > 100 |
| COc1ccc(/C=C2\CCCC3=C(c4ccc(OC)c(OC)c4)Nc4ccccc4N=C32)cc1OC | 7.22 |  |  |  |  |  |  |  |  |  |  |  |  |  |  |  |  |  |  |  |
